Molecules are shown by their SMILES. pIC50: −log10 of the molar value. Activity calls are given as the source filed them.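 The calls were made as follows: active = inhibition of at least 30% at any tested concentration; inactive = the rest.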

A word on the pIC50: it is −log10 of the IC50, conventionally taken in molar units.

The first assay addresses M18 aspartyl aminopeptidase (Plasmodium falciparum 3D7). Put plainly: malaria aspartyl aminopeptidase M18 inhibitors – biochemical, QFRET, H-Glu-NHMec substrate, set 3, selectivity assay for PfM17LAP inhibitor project, dose response (AID 602316). The following applies: recombinant PfM18AAP, H-Glu-NHMec fluorogenic cleavage. The procedure, abridged: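 System – purified recombinant P. falciparum M18 aspartyl aminopeptidase (PFM18AAP) · Medium – Tris-HCl buffer pH 7.5, 2 mM CoCl2, 0.01% Triton X-100 · Timing – 90 min reaction, room temperature · Technique – NHMec fluorescence at 370/460 nm · Read-out basis – % inhibition and fitted IC50 · Replication – each dose tested in triplicate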
`CCC(C)Oc1ccc(CC(=O)NO)cc1` (stereo not drawn): the pIC50 was 4.56.
Turning to `CCCCOc1cccc(CC(=O)NO)c1`, the pIC50 is 4.54.
Same read-out and setting: next, `CCCCOc1ccc(C(C)C(=O)NO)cc1` (stereo not drawn): 4.66.
Still for that read-out and setting: next, `CCCOc1ccc(CC(=O)NO)cc1`: 4.58.

The same assay, now with this note: recombinant PfM18AAP, H-Glu-NHMec fluorogenic cleavage; at 100 µM (top of the series).
On to `CCCCOc1ccc(CN(O)C(=O)c2ccccc2)cc1`, for which the inhibition result is “inactive”.
On the same count and under the same terms, then `CCCCOc1cccc(CC(=O)OC)c1`, with “inactive”.
The same measure, in the same setting: then `CCCCOc1ccc(C(C)C(=O)O)cc1` (stereo not drawn), with “inactive”; and `CCCOc1ccc(CC(=O)O)cc1`, with “inactive”.
The same measure, in the same setting: next, `CCCCOc1ccc(C(C)(C)C(=O)O)cc1`: “inactive”; `CCCCOc1ccc(CN(O)C(C)=O)cc1`: “inactive”; `CCCCOc1ccc(C(C)(C)C(=O)NO)cc1`: “inactive”.
For the molecule `CCCCOc1ccc(C(C)C(=O)OC)cc1` (stereo not drawn), the inhibition result is “inactive”.
Consider `CN(C)CCOc1ccc(CC(=O)O)cc1`, for which the inhibition result was “inactive”.
